{"source": "ChEMBL document CHEMBL4665711", "about": "“Synthesis of (Z)-3-(arylamino)-1-(3-phenylimidazo[1,5-a]pyridin-1-yl)prop-2-en-1-ones as potential cytotoxic agents” (Bioorg Med Chem Lett, 2020)", "key": {"HCT-116 [1]": {"system": "HCT-116", "test": "Induction of apoptosis in human HCT-116 cells assessed as increase in late apoptotic cells incubated for 48 hrs by annexin-V and propidium iodide staining based flow cytometry analysis", "type": "functional, cell-based", "details": "dose microM 0.5-2.5, time 48.0 hrs"}, "HCT-116 [2]": {"system": "HCT-116", "test": "Induction of apoptosis in human HCT-116 cells assessed as necrotic cells at 2.5 uM incubated for 48 hrs by annexin-V and propidium iodide staining based flow cytometry analysis (reference value: 0.36 %)", "type": "functional"}, "HCT-116 [3]": {"system": "HCT-116", "test": "Induction of apoptosis in human HCT-116 cells assessed as necrotic cells at 1 uM incubated for 48 hrs by annexin-V and propidium iodide staining based flow cytometry analysis (reference value: 0.36 %)", "type": "functional"}, "HCT-116 [4]": {"system": "HCT-116", "test": "Induction of apoptosis in human HCT-116 cells assessed as necrotic cells at 0.5 uM incubated for 48 hrs by annexin-V and propidium iodide staining based flow cytometry analysis (reference value: 0.36 %)", "type": "functional"}, "HCT-116 [5]": {"system": "HCT-116", "test": "Induction of apoptosis in human HCT-116 cells assessed as late apoptotic cells at 2.5 uM incubated for 48 hrs by annexin-V and propidium iodide staining based flow cytometry analysis (reference value: 1.48 %)", "type": "functional"}, "HCT-116 [6]": {"system": "HCT-116", "test": "Induction of apoptosis in human HCT-116 cells assessed as late apoptotic cells at 1 uM incubated for 48 hrs by annexin-V and propidium iodide staining based flow cytometry analysis (reference value: 1.48 %)", "type": "functional"}, "HCT-116 [7]": {"system": "HCT-116", "test": "Induction of apoptosis in human HCT-116 cells assessed as late apoptotic cells at 0.5 uM incubated for 48 hrs by annexin-V and propidium iodide staining based flow cytometry analysis (reference value: 1.48 %)", "type": "functional"}, "HCT-116 [8]": {"system": "HCT-116", "test": "Induction of apoptosis in human HCT-116 cells assessed as early apoptotic cells at 2.5 uM incubated for 48 hrs by annexin-V and propidium iodide staining based flow cytometry analysis (reference value: 1.87 %)", "type": "functional"}, "HCT-116 [9]": {"system": "HCT-116", "test": "Induction of apoptosis in human HCT-116 cells assessed as early apoptotic cells at 1 uM incubated for 48 hrs by annexin-V and propidium iodide staining based flow cytometry analysis (reference value: 1.87 %)", "type": "functional"}, "HCT-116 [10]": {"system": "HCT-116", "test": "Induction of apoptosis in human HCT-116 cells assessed as early apoptotic cells at 0.5 uM incubated for 48 hrs by annexin-V and propidium iodide staining based flow cytometry analysis (reference value: 1.87 %)", "type": "functional"}, "HCT-116 [11]": {"system": "HCT-116", "test": "Induction of apoptosis in human HCT-116 cells assessed as viable cells at 1 uM incubated for 48 hrs by annexin-V and propidium iodide staining based flow cytometry analysis (reference value: 96.29 %)", "type": "functional", "details": "read-out: Activity"}, "HCT-116 [12]": {"system": "HCT-116", "test": "Induction of apoptosis in human HCT-116 cells assessed as viable cells at 0.5 uM incubated for 48 hrs by annexin-V and propidium iodide staining based flow cytometry analysis (reference value: 96.29 %)", "type": "functional", "details": "read-out: Activity"}, "HCT-116 [13]": {"system": "HCT-116", "test": "Induction of mitochondrial membrane potential loss in human HCT-116 cells assessed as cells with hyperpolarized mitochondria by measuring decrease in J-aggregates red fluorescence intensity at 0.5 uM incubated for 48 hrs by JC1 staining based flow cytometry analysis (reference value: 86.42 %)", "type": "functional", "parameters": "scale not given: the % may be the effect or the level left"}, "HCT-116 [14]": {"system": "HCT-116", "test": "Induction of ROS production in human HCT-116 cells incubated for 24 hrs by DCFDA staining based fluorescence microscopic analysis", "type": "functional, cell-based", "details": "dose microM 0.5-2.5, time 24.0 hrs", "procedure,_shortened": "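For intracellular ROS, HCT-116 cells were incubated at 0.5, 1 and 2.5 µM for 24 h and stained with DCFDA. Cells were imaged by fluorescence microscopy, and DCF fluorescence was quantified at 480/535 nm excitation/emission in arbitrary units against control.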"}, "HCT-116 [15]": {"system": "HCT-116", "test": "Induction of apoptosis in human HCT-116 cells assessed as loose cell structure at 0.5 to 2.5 uM incubated for 48 hrs by DAPI staining based fluorescence microscopic analysis", "type": "functional", "details": "dose microM 0.5-2.5, time 48.0 hrs", "procedure,_shortened": "(§1)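 Nuclear morphology was imaged by fluorescence microscopy using a DAPI filter at 200×; untreated cells served as control.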"}, "HCT-116 [16]": {"system": "HCT-116", "test": "Induction of apoptosis in human HCT-116 cells assessed as increase in DNA breakdown incubated for 24 hrs by acridine orange staining based microscopic analysis", "type": "functional, cell-based", "details": "dose microM 0.5-2.5, time 24.0 hrs", "procedure,_shortened": "(§2)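 HCT-116 cells were incubated at 0.5, 1.0 and 2.5 µM for 24 h and stained with acridine orange. Green fluorescence (excitation 480-490 nm), chromatin distribution and blebbing were inspected microscopically at 200× against untreated controls.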"}, "HCT-116 [17]": {"system": "HCT-116", "test": "Induction of apoptosis in human HCT-116 cells assessed as membrane blebbing at 0.5 to 2.5 uM incubated for 24 hrs by acridine orange staining based microscopic analysis", "type": "functional, cell-based", "details": "dose microM 0.5-2.5, time 24.0 hrs", "procedure,_shortened": "as §2"}, "HCT-116 [18]": {"system": "HCT-116", "test": "Induction of apoptosis in human HCT-116 cells assessed as irregular distribution of chromatin at 0.5 to 2.5 uM incubated for 24 hrs by acridine orange staining based microscopic analysis", "type": "functional, cell-based", "details": "dose microM 0.5-2.5, time 24.0 hrs", "procedure,_shortened": "as §2"}, "HCT-116 [19]": {"system": "HCT-116", "test": "Cytotoxicity against human HCT-116 cells assessed as induction of cell morphological changes at 0.5 to 2.5 uM incubated for 48 hrs by phase contrast microscopy", "type": "functional, cell-based", "details": "dose microM 0.5-2.5, time 48.0 hrs"}, "HCT-116 [20]": {"system": "HCT-116", "test": "Induction of cell cycle arrest in human HCT-116 cells assessed as G2/M phase at 2.5 uM incubated for 48 hrs by propidium iodide based flow cytometry analysis (reference value: 15.3 %)", "type": "functional"}, "HCT-116 [21]": {"system": "HCT-116", "test": "Induction of cell cycle arrest in human HCT-116 cells assessed as G2/M phase at 1 uM incubated for 48 hrs by propidium iodide based flow cytometry analysis (reference value: 15.3 %)", "type": "functional"}, "HCT-116 [22]": {"system": "HCT-116", "test": "Induction of cell cycle arrest in human HCT-116 cells assessed as S phase at 2.5 uM incubated for 48 hrs by propidium iodide based flow cytometry analysis (reference value: 7.8 %)", "type": "functional"}, "HCT-116 [23]": {"system": "HCT-116", "test": "Induction of cell cycle arrest in human HCT-116 cells assessed as S phase at 0.5 uM incubated for 48 hrs by propidium iodide based flow cytometry analysis (reference value: 7.8 %)", "type": "functional"}, "HCT-116 [24]": {"system": "HCT-116", "test": "Induction of cell cycle arrest in human HCT-116 cells assessed as G0/G1 phase at 1 uM incubated for 48 hrs by propidium iodide based flow cytometry analysis (reference value: 28.2 %)", "type": "functional"}, "HCT-116 [25]": {"system": "HCT-116", "test": "Induction of cell cycle arrest in human HCT-116 cells assessed as G0/G1 phase at 0.5 uM incubated for 48 hrs by propidium iodide based flow cytometry analysis (reference value: 28.2 %)", "type": "functional"}, "HCT-116 [26]": {"system": "HCT-116", "test": "Induction of cell cycle arrest in human HCT-116 cells assessed as sub-G1 phase at 1 uM incubated for 48 hrs by propidium iodide based flow cytometry analysis (reference value: 2.1 %)", "type": "functional"}, "B16-F10": {"system": "B16-F10", "test": "Cytotoxicity against mouse B16-F10 cells assessed as reduction in cell viability incubated for 48 hrs by MTT assay", "type": "functional, cell-based", "details": "B16-F10, 48 h", "procedure,_shortened": "(§3)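 Cancer cell lines were exposed to drug for 48 h, and the 50% inhibitory concentration was determined. Values are averages of three individual experiments. A549, HCT-116, BT-474 and MDA-MB-231 are human lines; B16F10 is a murine melanoma line.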"}, "A549": {"system": "A549", "test": "Cytotoxicity against human A549 cells assessed as reduction in cell viability incubated for 48 hrs by MTT assay", "type": "functional, cell-based", "details": "A549, 48 h", "procedure,_shortened": "as §3"}, "HCT-116 [27]": {"system": "HCT-116", "test": "Cytotoxicity against human HCT-116 cells assessed as reduction in cell viability incubated for 48 hrs by MTT assay", "type": "functional, cell-based", "details": "HCT-116, 48 h", "procedure,_shortened": "as §3"}, "HCT-116 [28]": {"system": "HCT-116", "test": "Induction of apoptosis in human HCT-116 cells assessed as condensed DNA at 0.5 to 2.5 uM incubated for 48 hrs by DAPI staining based fluorescence microscopic analysis", "type": "functional, cell-based", "details": "dose microM 0.5-2.5, time 48.0 hrs", "procedure,_shortened": "as §1"}}, "note": "Activity calls are given as the source filed them. The calls are words filed in the database; no cut-off is given here.", "data": [{"smiles": "O=C(/C=C\\Nc1ccc(Cl)cc1)c1nc(-c2ccc(F)cc2)n2ccccc12", "values": [{"measurement": "Activity", "setting": "HCT-116 [1]", "value": "Dose-dependent effect"}, {"measurement": "Activity", "setting": "HCT-116 [2]", "value": 13.3, "unit": "%"}, {"measurement": "Activity", "setting": "HCT-116 [3]", "value": 3.49, "unit": "%"}, {"measurement": "Activity", "setting": "HCT-116 [4]", "value": 0.68, "unit": "%"}, {"measurement": "Activity", "setting": "HCT-116 [5]", "value": 6.97, "unit": "%"}, {"measurement": "Activity", "setting": "HCT-116 [6]", "value": 6.94, "unit": "%"}, {"measurement": "Activity", "setting": "HCT-116 [7]", "value": 5.7, "unit": "%"}, {"measurement": "Activity", "setting": "HCT-116 [8]", "value": 2.29, "unit": "%"}, {"measurement": "Activity", "setting": "HCT-116 [9]", "value": 3.78, "unit": "%"}, {"measurement": "Activity", "setting": "HCT-116 [10]", "value": 6.17, "unit": "%"}, {"measurement": "viability at 1 µM", "setting": "HCT-116 [11]", "value": 85.8, "unit": "%"}, {"measurement": "viability at 0.5 µM", "setting": "HCT-116 [12]", "value": 87.5, "unit": "%"}, {"measurement": "Activity", "setting": "HCT-116 [13]", "value": 85.48, "unit": "%"}, {"measurement": "Activity", "setting": "HCT-116 [14]", "value": "Dose-dependent effect"}, {"measurement": "Activity", "setting": "HCT-116 [15]", "value": "Active"}, {"measurement": "Activity", "setting": "HCT-116 [16]", "value": "Dose-dependent effect"}, {"measurement": "Activity", "setting": "HCT-116 [17]", "value": "Active"}, {"measurement": "Activity", "setting": "HCT-116 [18]", "value": "Active"}, {"measurement": "Activity", "setting": "HCT-116 [19]", "value": "Active"}, {"measurement": "Activity", "setting": "HCT-116 [20]", "value": 15.6, "unit": "%"}, {"measurement": "Activity", "setting": "HCT-116 [21]", "value": 16.4, "unit": "%"}, {"measurement": "Activity", "setting": "HCT-116 [22]", "value": 8.5, "unit": "%"}, {"measurement": "Activity", "setting": "HCT-116 [23]", "value": 7, "unit": "%"}, {"measurement": "Activity", "setting": "HCT-116 [24]", "value": 38.7, "unit": "%"}, {"measurement": "Activity", "setting": "HCT-116 [25]", "value": 31.5, "unit": "%"}, {"measurement": "Activity", "setting": "HCT-116 [26]", "value": 1.9, "unit": "%"}, {"measurement": "IC50", "setting": "B16-F10", "value": 11, "unit": "µM"}, {"measurement": "IC50", "setting": "A549", "value": 5.09, "unit": "µM"}, {"measurement": "IC50", "setting": "HCT-116 [27]", "value": 1210, "unit": "nM"}, {"measurement": "Activity", "setting": "HCT-116 [28]", "value": "Active"}]}]}
